An excerpt weighted towards active compounds, which were near 2.7% of everything screened.
PAD4 inh: PAD4 (human) enzyme inhibition; inhibition, % at 6.36 µM; Q9UM07; AID 485272; 0.41% of 330,000 active; recombinant PAD4, RCA probe fluorescence polarization;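 active means percent inhibition above a cutoff equal to the mean of all tested compounds plus 3 SD, cut at about 15% in these data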;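 further: 0% = PAD4 with RCA probe and DMSO and 100% = probe without PAD4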
GSTO1 inh: counter-screen for RBBP9 inhibitors: inhibitors of human GSTO1; P78417; recombinant GSTO1, activity-based probe fluorescence polarization; inhibition, % at 5.96 µM; 1.1% of 300,000 active; AID 1974;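 active means inhibition above the campaign mean inhibition plus 3 SD, cut at about 35% in these data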;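 further: 0% = GSTO1-1 with DMSO and 100% = wells lacking GSTO1-1 enzyme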
Target sequence (P78417 whole entry, looked up): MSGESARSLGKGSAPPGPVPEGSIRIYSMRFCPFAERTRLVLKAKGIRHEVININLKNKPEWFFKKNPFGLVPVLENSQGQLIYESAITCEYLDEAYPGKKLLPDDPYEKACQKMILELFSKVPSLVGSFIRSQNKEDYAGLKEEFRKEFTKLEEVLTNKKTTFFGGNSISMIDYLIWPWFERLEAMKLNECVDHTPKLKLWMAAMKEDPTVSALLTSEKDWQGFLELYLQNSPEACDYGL
RBBP9 inh: blocks human serine hydrolase RBBP9; O75884; recombinant RBBP9, FP-Rh probe fluorescence polarization; inhibition, % at 7.94 µM; 0.2% of 220,000 active;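 active means inhibition above the campaign mean of all tested compounds plus 3 SD, cut at about 14% in these data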;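 further: plate controls were DMSO wells with RBBP9 for no effect and wells lacking RBBP9 protein for full effect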
Target sequence (O75884 whole entry, looked up): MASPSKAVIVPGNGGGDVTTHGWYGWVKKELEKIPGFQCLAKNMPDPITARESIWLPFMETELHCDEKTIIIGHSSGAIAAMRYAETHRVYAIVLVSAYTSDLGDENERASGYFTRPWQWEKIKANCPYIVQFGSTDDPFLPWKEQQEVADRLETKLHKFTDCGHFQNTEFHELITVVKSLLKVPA
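Assay system: recombinant human RBBP9; Reagent: Serine-hydrolase probe FP-Rh, 375 nM pre-mixing; Doses: 7.94 µM single dose, 0.794% DMSO; Incubation: 30 min then 45 min, 25 °C; Detection: fluorescence polarization (mP), excitation 525 nm, emission 598 nm; Evaluation: percent inhibition from mP, scaled between DMSO and no-protein wells.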
PRMT1 FP inh: inhibitors of human PRMT1. recombinant PRMT1, activity-based probe fluorescence polarization. inhibition, % at 2.79 µM. 1.3% of 370,000 active;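 active means inhibition above about 21% made by adding two undisclosed values, limit read from the data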
SIAE inh: blocks human sialic acid acetylesterase; Q9HAT2; SIAE FP-Rh probe binding, fluorescence polarization; 0.69% of 370,000 active; inhibition, % at 9.66 µM; AID 1053197;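 active means inhibition above a cutoff: mean of compounds within the control limits plus 3 SD of those, cut at about 17% in these data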;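 further: 0% = plate median of compound wells and 100% = probe without SIAE protein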
SIAE inh conf: human SIAE inhibition, confirmation | shares compounds with SIAE inh | SIAE FP-Rh activity-based probe, fluorescence polarization | inhibition, % at 9.66 µM | 13% of 2,300 active | AID 1117263;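 active means mean inhibition of the replicates above the hit cutoff set in the primary screen, cut at about 17% in these data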;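 further: 0% = SIAE with DMSO and probe and 100% = probe without SIAE; inhibitors lower polarization as more probe stays unbound to SIAE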
The depositor's hits bear a star; / = no result given.

SMILES	PAD4 inh	GSTO1 inh	RBBP9 inh	PRMT1 FP inh	SIAE inh	SIAE inh conf
COc1ccc(C(=O)N2CCC(C(N)=O)CC2)cc1S(=O)(=O)N1CCCC1	-5	/	/	-3	-4	/
O=C(Nc1ccc(-c2csc(Nc3ccccc3)n2)cc1)c1cc([N+](=O)[O-])cc(C(F)(F)F)c1	2	-11	/	-3	40*	20*
Cc1cc2c(cc1S(=O)(=O)N1CCN(c3cccc(C)c3C)CC1)OCCN2C	0	-3	/	3	87*	58*
COc1ccccc1NC(=O)c1ccccc1S(=O)(=O)c1ccccc1[N+](=O)[O-]	-1	3	-2	0	-5	/
O=C(NCCCN1CCC(Cc2ccccc2)CC1)C1CC(=O)N(C2CCCC2)C1 (stereo not drawn)	1	1	-4	-5	-4	/
CCc1c(O)nc(SCc2nc3ccccc3c(=O)[nH]2)[nH]c1=O	10	20	-4	14	-2	/
COc1ccc(CCNc2ncnc3c2[nH]c2cc(OC)c(OC)cc23)cc1OC	-1	-9	7	1	19*	26*
COc1cc(NC(=O)Nc2nc(C(N)CCc3ccccc3)cs2)cc(OC)c1OC (stereo not drawn)	/	/	/	-4	33*	22*
CNC(=S)N(Cc1cccs1)Cc1cc2cc(OC)ccc2[nH]c1=O	-6	-2	-2	-2	42*	73*
Cc1ccc(S(=O)(=O)N2CCN(C(=O)CCC(=O)NCc3ccc(F)cc3)CC2)cc1	-1	-8	0	1	18*	2
CSC1=NC(C)(C)C=C(/C=C/c2ccc(Cl)cc2)N1	-2	17	-5	4	17*	5
O=C(CSc1nc(O)c(C2CCCCC2)c(=O)[nH]1)NCC1CCCO1 (stereo not drawn)	8	10	-3	0	17*	6
O=C1CC(c2ccc(F)cc2)C(n2cncn2)C(O)=C1C1NCCc2ccccc21 (stereo not drawn)	-5	3	-7	-7	26*	4
CCOC(=O)/C(C)=N/Nc1nc(-c2ccc(NC(C)=O)cc2)cs1	-2	6	-7	1	20*	-8
CCC1CCC2(CC1)NC(=O)N(CC(=O)NCc1ccccc1Cl)C2=O (stereo not drawn)	4	/	/	-2	17*	4
O=C1NN(c2ccccc2)C(=O)/C1=C\c1ccc2c(c1)OCO2	-2	10	/	-1	5	/
O=C(O)COn1c(-c2ccccc2)nc2ccc(Cl)cc21	-4	1	3	3	1	/
CCC(=O)/C=C1/Sc2ccc(OC)cc2N1CCO	-2	1	-7	0	10	/
CCC1(C)NC(=O)N(CC(=O)Nc2sc3c(c2C(=O)OC)CCCCC3)C1=O (stereo not drawn)	-2	7	-10	0	-4	/
Nc1nc(=O)n([C@@H]2CS[C@H](CO)O2)cc1F	/	/	/	-3	-10	/
Cc1cccc(N/C(N)=N/c2nc3c(c(=O)[nH]2)CCCC3)c1	0	-1	9	3	-3	/
COc1cccc(NC(=S)Nc2cc(C(=O)O)ccc2N2CC3CC(C2)c2cccc(=O)n2C3)c1 (stereo not drawn)	-4	5	-6	0	18*	3
CCOC(=O)c1ccc[n+]([O-])c1	/	/	/	1	0	/
O=C(N/N=C/c1ccoc1)c1cc(Br)ccc1O	-25	5	/	-1	19*	8
c1cc2c(cc1-c1cnc3n1CCC3)OCCO2	2	6	1	-1	17*	-4
SMILES	PAD4 inh	GSTO1 inh	RBBP9 inh	PRMT1 FP inh	SIAE inh	SIAE inh conf
COCCNC(=O)C(c1ccc(O)cc1)N(Cc1ccccc1)C(=O)CCC(=O)Nc1ccccn1 (stereo not drawn)	-8	-1	/	-3	20*	-3
CN(c1ccc(C(=O)N2CCOCC2)cc1)S(=O)(=O)c1ccc(Cl)cc1	2	-2	/	4	-3	/
Cc1ccc(S(=O)(=O)NCc2ccc3c(c2)cc(C)n3C)cc1	11	1	-4	2	28*	3
COc1ccc(NC(=S)N/N=C2\CC(C)(C)Oc3ccc(O)cc32)cc1	3	5	11	6	35*	28*
Cc1nc2sc(C(c3ccco3)N3CCN(c4ccccc4)CC3)c(O)n2n1 (stereo not drawn)	-2	1	-3	7	-9	/
CCN(CC)C(=O)C(Sc1nnnn1-c1ccc(O)cc1)c1ccccc1 (stereo not drawn)	-2	2	/	-3	-6	/

High-throughput results: PubChem BioAssay, The Scripps Research Institute Molecular Screening Center
